ChEMBL document CHEMBL5303300, “EUbOPEN Chemogenomics Library - Multiplex” (2023)
Several values for one entry are separate records, joined by “and”; a condition that tells them apart may be missing. Identical values can stand only once.

Tested on: U2OS
Experiment: Multiplex assay against U2OS
Type: toxicity, cell-based
Details: human, number of replicates 2
Summary of the method: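 Values for tubulin, mitochondrial-mass and membrane-permeability phenotypes are per cents of cells with healthy nuclei. These cells were identified by CellPathfinder machine-learning gating of live cells that had been stained at seeding with Hoechst33342, BioTracker Green Microtubule Cytoskeleton Dye, MitoTracker Red and Annexin V Alexa Fluor 680 and imaged on a CQ1 microscope at 37°C and 5% CO2 after compound addition. The gating first set Hoechst high-intensity objects apart from normal cells, then split normal cells into healthy, pyknosed or fragmented nuclei, and pyknosed cells into mitotic or apoptotic.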

[1] = 12 h, 1 µM, compound concentration 1 uM
[2] = 12 h, 10 µM, compound concentration 10 uM
[3] = 24 h, 1 µM, compound concentration 1 uM
[4] = 24 h, 10 µM, compound concentration 10 uM
[5] = 48 h, 1 µM, compound concentration 1 uM
[6] = 48 h, 10 µM, compound concentration 10 uM

CC(C)NC(=O)[C@H]1CCC[C@H]1Nc1nc(Nc2ccc(C(=O)N(C)C3CCN(C)CC3)cc2)ncc1Cl
Population Apoptotic (%) [1]: 75% and 60%
Population Fragmented Nuclei (%) [1]: 17% and 6%
Population Healthy Nuclei (%) [1]: 72% and 81%
Population Hoechst High Intensity Objects (%) [1]: 0%
Population Membrane Permeable-Phenotype (%) [1]: 0% and 2%
Population Mitochondria Different-Phenotype (%) [1]: 0%
Population Mitotic Cells (%) [1]: 25% and 40%
Population Normal (%) [1]: 100% and 99%
Population Pyknosed Nuclei (%) [1]: 10% and 12%
Population Tubulin-Different-Phenotype (%) [1]: 65% and 57%
Population Apoptotic (%) [2]: 100% and 69%
Population Healthy Nuclei (%) [2]: 65% and 73%
Population Hoechst High Intensity Objects (%) [2]: 0%
Population Membrane Permeable-Phenotype (%) [2]: 13% and 18%
Population Mitochondria Different-Phenotype (%) [2]: 0% and 15%
Population Normal (%) [2]: 100%
Population Pyknosed Nuclei (%) [2]: 8% and 20%
Population Tubulin-Different-Phenotype (%) [2]: 40% and 36%
Population Apoptotic (%) [3]: 42% and 87%
Population Fragmented Nuclei (%) [3]: 8% and 3%
Population Healthy Nuclei (%) [3]: 70% and 83%
Population Hoechst High Intensity Objects (%) [3]: 0%
Population Membrane Permeable-Phenotype (%) [3]: 4% and 1%
Population Mitochondria Different-Phenotype (%) [3]: 0%
Population Normal (%) [3]: 100%
Population Pyknosed Nuclei (%) [3]: 20% and 12%
Population Tubulin-Different-Phenotype (%) [3]: 58% and 61%
Population Apoptotic (%) [4]: 75% and 82%
Population Healthy Nuclei (%) [4]: 43% and 65%
Population Hoechst High Intensity Objects (%) [4]: 0%
Population Membrane Permeable-Phenotype (%) [4]: 15% and 13%
Population Mitochondria Different-Phenotype (%) [4]: 46% and 31%
Population Mitotic Cells (%) [4]: 25% and 17%
Population Normal (%) [4]: 100%
Population Pyknosed Nuclei (%) [4]: 13% and 28%
Population Tubulin-Different-Phenotype (%) [4]: 53% and 45%
Population Apoptotic (%) [5]: 72% and 90%
Population Fragmented Nuclei (%) [5]: 10% and 18%
Population Healthy Nuclei (%) [5]: 64% and 58%
Population Hoechst High Intensity Objects (%) [5]: 0%
Population Membrane Permeable-Phenotype (%) [5]: 5% and 0%
Population Mitochondria Different-Phenotype (%) [5]: 0%
Population Mitotic Cells (%) [5]: 27% and 10%
Population Normal (%) [5]: 99% and 100%
Population Pyknosed Nuclei (%) [5]: 24% and 23%
Population Tubulin-Different-Phenotype (%) [5]: 68% and 48%
Population Apoptotic (%) [6]: 90% and 89%
Population Hoechst High Intensity Objects (%) [6]: 0%
Population Membrane Permeable-Phenotype (%) [6]: 0% and 25%
Population Mitotic Cells (%) [6]: 10%
Population Normal (%) [6]: 100% and 99%
Population Pyknosed Nuclei (%) [6]: 38% and 51%
Population Tubulin-Different-Phenotype (%) [6]: 50% and 52%

Cn1cc(-c2ccc(-c3cncc(Cl)c3N3CCC4(CCNC4=O)CC3)cc2)cn1
Population Apoptotic (%) [1]: 56% and 66%
Population Healthy Nuclei (%) [1]: 86% and 64%
Population Hoechst High Intensity Objects (%) [1]: 0%
Population Membrane Permeable-Phenotype (%) [1]: 3% and 7%
Population Mitochondria Different-Phenotype (%) [1]: 1% and 0%
Population Mitotic Cells (%) [1]: 43% and 33%
Population Normal (%) [1]: 99% and 100%
Population Pyknosed Nuclei (%) [1]: 8% and 7%
Population Tubulin-Different-Phenotype (%) [1]: 64% and 40%
Population Apoptotic (%) [2]: 100% and 50%
Population Healthy Nuclei (%) [2]: 61% and 79%
Population Hoechst High Intensity Objects (%) [2]: 0%
Population Membrane Permeable-Phenotype (%) [2]: 19% and 10%
Population Mitochondria Different-Phenotype (%) [2]: 0% and 6%
Population Normal (%) [2]: 100%
Population Pyknosed Nuclei (%) [2]: 9% and 14%
Population Tubulin-Different-Phenotype (%) [2]: 23% and 36%
Population Apoptotic (%) [3]: 72% and 66%
Population Healthy Nuclei (%) [3]: 88% and 65%
Population Hoechst High Intensity Objects (%) [3]: 0%
Population Membrane Permeable-Phenotype (%) [3]: 2% and 7%
Population Mitochondria Different-Phenotype (%) [3]: 2% and 0%
Population Mitotic Cells (%) [3]: 27% and 33%
Population Normal (%) [3]: 100%
Population Pyknosed Nuclei (%) [3]: 8% and 6%
Population Tubulin-Different-Phenotype (%) [3]: 65% and 39%
Population Apoptotic (%) [4]: 88% and 60%
Population Healthy Nuclei (%) [4]: 59% and 80%
Population Hoechst High Intensity Objects (%) [4]: 0%
Population Membrane Permeable-Phenotype (%) [4]: 20% and 14%
Population Mitochondria Different-Phenotype (%) [4]: 0% and 17%
Population Normal (%) [4]: 100% and 99%
Population Pyknosed Nuclei (%) [4]: 21% and 13%
Population Tubulin-Different-Phenotype (%) [4]: 32% and 46%
Population Apoptotic (%) [5]: 70% and 100%
Population Healthy Nuclei (%) [5]: 88% and 65%
Population Hoechst High Intensity Objects (%) [5]: 0%
Population Membrane Permeable-Phenotype (%) [5]: 2% and 5%
Population Mitochondria Different-Phenotype (%) [5]: 3% and 0%
Population Normal (%) [5]: 99% and 100%
Population Pyknosed Nuclei (%) [5]: 7% and 6%
Population Tubulin-Different-Phenotype (%) [5]: 65% and 47%
Population Apoptotic (%) [6]: 78% and 92%
Population Fragmented Nuclei (%) [6]: 7% and 17%
Population Healthy Nuclei (%) [6]: 74% and 53%
Population Hoechst High Intensity Objects (%) [6]: 0%
Population Membrane Permeable-Phenotype (%) [6]: 25% and 33%
Population Mitotic Cells (%) [6]: 21% and 7%
Population Normal (%) [6]: 100%
Population Pyknosed Nuclei (%) [6]: 17% and 28%
Population Tubulin-Different-Phenotype (%) [6]: 50% and 45%
